Screens: PubChem BioAssay, several laboratories
This is a sample that favours compounds with a hit; in the whole collection about 0.74% have one here.
RGS4-Gao reg = modulates binding of RGS4 to human Galphao; P09471; Multiplexed bead flow cytometry; actives lie on both sides; binding response (% of control), % at 10 µM; actives 0.33% (n = 220,000); AID 1415; in the data active means binding response below about 49% or above about 150%; inactive means in between;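 further: fluorescent Galphao activated with aluminum fluoride binding bead-coupled RGS4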
Target sequence (P09471 whole entry, looked up): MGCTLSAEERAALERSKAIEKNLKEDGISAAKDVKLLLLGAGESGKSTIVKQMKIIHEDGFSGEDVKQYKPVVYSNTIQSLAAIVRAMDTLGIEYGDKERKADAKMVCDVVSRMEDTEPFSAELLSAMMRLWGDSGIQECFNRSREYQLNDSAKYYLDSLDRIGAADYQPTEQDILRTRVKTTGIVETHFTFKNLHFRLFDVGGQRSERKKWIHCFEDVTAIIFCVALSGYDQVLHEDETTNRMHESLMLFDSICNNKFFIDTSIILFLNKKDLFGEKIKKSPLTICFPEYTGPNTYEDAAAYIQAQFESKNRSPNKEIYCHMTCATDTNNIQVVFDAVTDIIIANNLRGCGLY
RGS8-Gao reg = regulators of human RGS8-Galphao interaction. actives 0.34% (n = 220,000). multiplexed bead flow cytometry, RGS8-Galphao binding; actives lie on both sides. AID 1423. response (percent of control binding), % at 10 µM; in the data active means response below about 60% or above about 140%; inactive means in between;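 further: Galphao activated as the GDP aluminium fluoride complex binding bead-coupled RGS8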
RGS16-Gao HTS = modulates binding between human RGS16 and Galphao | AID 1441 | bead-based flow cytometry RGS16-Galphao binding, fluorescence; actives lie on both sides | actives 0.38% (n = 220,000) | binding response (% of control), % at 10 µM;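 further: Galphao activated by GDP with aluminum fluoride before binding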
RGS7-Gao = modulates binding of RGS7 to human Galphao. Multiplexed bead flow cytometry; actives lie on both sides. binding response (% of control), % at 10 µM. P09471. actives 0.35% (n = 220,000); in the data active means binding response below about 49% or above about 150%; inconclusive means no clear call, values can overlap the other calls; inactive means in between;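 further: fluorescent Galphao held in activated GDP-AlF4 state binding bead-coupled RGS7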
Biofilm kill mix = mixtures killing C. albicans biofilm; C. albicans biofilm persisters + clotrimazole, fluorescence viability; primary screen in compound mixtures of four per well; inhibition, % at 7.6 µM; actives 0.02% (n = 120,000); AID 1242;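 active means inhibition above 30.3% in the primary screen of four-compound pools, then above 30% when the compound was retested; inconclusive means passed the primary limit but could not be retested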;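 further: compounds exposed to preformed 24 h biofilms for 48 h; 0% = untreated biofilm control and 100% = clotrimazole plus chlorhexidine kill blank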
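Assay system: C. albicans biofilms / Medium: RPMI/MOPS medium, pH 7.0 / Schedule: biofilm formation 24 h, compound exposure 48 h, 37 °C / Measured by: Alamar Blue fluorescence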
RGS4-Gao HTS = regulators of human RGS4-Galphao interaction; RGS4–Galpha-o binding response, % at 10 µM; AID 1504; shares compounds with RGS16-Gao HTS; actives 99% (n = 1,600); multiplexed bead flow cytometry, RGS–Galpha-o binding;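 further: fluorescently labeled Galpha-o bound to GDP with aluminium fluoride binding biotinylated RGS beads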
Target sequence (P09471 whole entry, looked up): as above
Target sequence (P49798 whole entry, looked up): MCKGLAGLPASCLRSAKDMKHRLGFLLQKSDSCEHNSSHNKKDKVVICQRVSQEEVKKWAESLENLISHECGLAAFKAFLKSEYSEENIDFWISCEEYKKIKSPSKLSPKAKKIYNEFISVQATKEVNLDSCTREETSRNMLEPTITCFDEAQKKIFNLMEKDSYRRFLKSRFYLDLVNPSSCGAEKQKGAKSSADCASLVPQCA
Biotin-avidin = counter-screen: compounds disrupting biotin binding to avidin beads. shares compounds with RGS16-Gao HTS. 1,700 tested, under 10 active. inhibition, % at 10 µM. AID 1783. streptavidin beads, fluorescein-biotin binding, flow cytometry;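 active means inhibition above 50%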;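 further: median green fluorescence of gated singlet beads compared with DMSO control wells; 0% = DMSO wells and 100% = complete loss of bead fluorescence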
RGS8-Gao single = RGS8-Galphao interaction regulation, single point confirmation | shares compounds with RGS16-Gao HTS | bead-based flow cytometry RGS8-Galphao binding, fluorescence; actives lie on both sides | binding response (% of control), % at 10 µM | actives 3% (n = 1,700); in the data active means binding response below about 72% or above about 130%; inactive means in between;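 further: Galphao activated as GDP AlF4 complex before binding bead RGS8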
RGS7-Gao confirm = RGS7-Galphao interaction regulation, single point confirmation | actives 7.8% (n = 1,700) | AID 1837 | bead-based flow cytometry RGS7-Galphao binding; actives lie on both sides | shares compounds with RGS16-Gao HTS | response (percent of control binding), % at 10 µM; in the data active means response below about 75% or above about 130%; inactive means in between;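 further: fluorescent Galphao activated with GDP and aluminum fluoride binding bead-coupled RGS7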
RGS16-Gao single = RGS16-Galphao interaction regulation, single point confirmation; shares compounds with RGS16-Gao HTS; bead-based flow cytometry, RGS16-Galphao binding; actives lie on both sides; response (% of control binding), % at 10 µM; actives 4% (n = 1,700); in the data active means response below about 74% or above about 130%; inactive means in between;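 further: Galphao activated as the GDP aluminium fluoride complex binding bead-coupled RGS16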
RGS4-Gao single = confirmation of regulators of human RGS4-Galphao interaction; shares compounds with RGS16-Gao HTS; RGS4-Galphao binding, multiplexed bead flow cytometry; actives lie on both sides; binding response (% of control), % at 10 µM; actives 4% (n = 1,700); AID 1840; in the data active means binding response below about 74% or above about 130%; inactive means in between
RGS19-Gao single = confirmation of regulators of human RGS19-Galphao interaction. shares compounds with RGS16-Gao HTS. response (percent of control binding), % at 10 µM. bead-based flow cytometry RGS19-Galphao binding; actives lie on both sides. actives 5% (n = 1,700); in the data active means response below about 50% or above about 160%; inactive means in between;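 further: 100% = no compound control and 0% = blank background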
The depositor's hits bear a star; i = inactive; ? = inconclusive; . = no result given; + = active, no number; [ ] = remark or other dose. Unless noted, how the calls were made is not given here.

SMILES	RGS4-Gao reg	RGS8-Gao reg	RGS16-Gao HTS	RGS7-Gao	Biofilm kill mix	RGS4-Gao HTS	Biotin-avidin	RGS8-Gao single	RGS7-Gao confirm	RGS16-Gao single	RGS4-Gao single	RGS19-Gao single
COc1ccccc1NC(=O)Nc1ccnn1Cc1cccs1	-59*	6.0*	-55*	-20*	.	.	0	98	94	97	98	94
CCc1ccc(/C=C2/C(=O)N(CC)C(=S)N2C)s1	198*[activator]	170*[activator]	113	199*[activator]	11	.	0	105	106	105	103	95
COc1ccccc1C(=O)N1CCNC(=O)C1CC(=O)Nc1cccc(C)c1 (stereo not drawn)	103	101	115	240*[activator]	.	103*	-3	100	100	100	101	101
CC1=C(C(=O)NCc2ccccc2)C(c2cccs2)n2ncnc2N1 (stereo not drawn)	69	79	-63*	81	.	69*	1	98	100	101	100	102
O=c1[nH]c(-c2ccccn2)nc2ccccc12	97	98	96	100	.	.	.	.	.	.	.	.
CCOC(=O)C(C(=O)OCC)C1OC(=O)c2cc3c(cc21)C(=O)OC3C(C(=O)OCC)C(=O)OCC (stereo not drawn)	141	87	124	359*[activator]	9	141*	2	89	87	89	91	82
O=C(NCc1ccccc1Cl)NCc1ccccc1Cl	43*	62	46	?	13	.	-1	103	103	107	99	109
CCOc1cc(/C=C2/SC(=S)N(C)C2=O)ccc1Oc1ccc([N+](=O)[O-])cc1[N+](=O)[O-]	102	102	100	102	13	.	.	.	.	.	.	.
CC12CCC(C(=O)Nc3ccncc3)(CC1O)C2(C)C (stereo not drawn)	93	99	96	?	16	.	.	.	.	.	.	.
O=[N+]([O-])c1cc2cccnc2c2ncccc12	113	118	124	?	8	.	.	.	.	.	.	.
CSc1nccc(Oc2ccc(C#N)cc2)n1	102	103	110	104	14	.	.	.	.	.	.	.
CCOP(=O)(OCC)C(Nc1ccc(F)cc1)c1ccccc1 (stereo not drawn)	149	.	.	.	8	.	1	100	94	99	99	94
Cc1ccc(C(=O)N/N=C2\SCC(=O)N2c2cc(C)ccc2C)cc1	81	74	22*	83	18	81*	-2	109	107	108	106	108
C=CCN1C(=O)C2(NNc3ccccc3O2)c2ccccc21 (stereo not drawn)	100	101	102	99	.	.	.	.	.	.	.	.
CCCCCCN1C=CC=C/C1=C\C=C(C#N)C#N	90	96	90	?	8	.	.	.	.	.	.	.
CCOc1ccc(CCNC(=O)c2[nH]c(C)c(C(C)=O)c2C)cc1OCC	.	.	.	.	6	.	3	101	96	99	98	91
CCCCN1C(=O)/C(=C/C=C2\Oc3ccccc3N2CC)SC1=S	102	103	107	108	9	.	.	.	.	.	.	.
Cc1c(Br)c([N+](=O)[O-])nn1CC(=O)N1CCc2ccccc2C1	97	75	24*	99	9	97*	-1	102	97	97	100	90
CCOC(=O)C1CCN(S(=O)(=O)Cc2ccc(Cl)cc2)CC1	170*[activator]	.	.	164*[activator]	.	.	0	88	61*	78	77	61
Cc1cn2c(N)c(C=C3C=C(Cl)C(=O)C(Cl)=C3)c(=O)nc2s1	549*[activator]	133	444*[activator]	473*[activator]	16	.	20	141*[activator]	+[activator]	449*[activator]	659*[activator]	+[activator]
CCOc1ccc2cc(C3CC(c4ccco4)=NN3S(C)(=O)=O)c(=O)[nH]c2c1 (stereo not drawn)	101	94	96	?	15	.	.	.	.	.	.	.
CCNC(=S)N(Cc1ccc(OC)cc1)C1CC(=O)N(c2ccc(OCC)cc2)C1=O (stereo not drawn)	.	.	.	.	.	.	0	102	108	107	103	99
CCOc1ccc2nc3c(cc2c1)CN(CCCO)C(=NCCOC)S3	-8.3*	7.0*	-10*	-5.5*	.	.	i	97	93	99	97	92
COc1cc(CC(NC(C)=O)C(=O)NC2CCN(C(=O)c3cc(OC)c(OC)c(OC)c3)CC2)cc(OC)c1 (stereo not drawn)	110	141*[activator]	284	119	15	110*	-1	102	105	103	104	102
O=C(CSc1nc2ccc([N+](=O)[O-])cc2s1)c1ccc2ccccc2c1	3.0*	31*	5.0*	?	14	.	1	101	106	104	105	109
SMILES	RGS4-Gao reg	RGS8-Gao reg	RGS16-Gao HTS	RGS7-Gao	Biofilm kill mix	RGS4-Gao HTS	Biotin-avidin	RGS8-Gao single	RGS7-Gao confirm	RGS16-Gao single	RGS4-Gao single	RGS19-Gao single
CC1CCCC(C)N1c1nnc(N)s1 (stereo not drawn)	53	57*	20*	55	7	53*	0	102	102	103	104	104
COc1ccc(C(=O)CCC(=O)Nc2cccc(Cl)c2)cc1	98	99	101	95	20	.	.	.	.	.	.	.
Cc1nn(Cc2ccc(F)cc2)c2sc(C(=O)Nc3ccccc3N3CCOCC3)cc12	89	83	15*	91	15	89*	0	98	92	99	98	97
CCOC(=O)/C(=C/Nc1ccc(F)c(F)c1)[N+](=O)[O-]	109	102	105	?	12	.	.	.	.	.	.	.
COc1ccccc1C1(CCNC(C)c2cccs2)CCOC(C(C)C)C1 (stereo not drawn)	112	113	113	?	3	.	.	.	.	.	.	.
O/N=C/c1cccnc1Sc1ccccc1	152*[activator]	162*[activator]	180*[activator]	157*[activator]	12	.	0	102	99	101	99	106
Cc1ccc(S(=O)(=O)N2CCC(C(=O)O)CC2)cc1	102	102	111	106	47	.	.	.	.	.	.	.
COc1ccc(C2C(C#N)=C(N)Oc3c2sc2nc(C)cc(C)c32)cc1 (stereo not drawn)	121	103	187*[activator]	117	.	121*	-1	101	101	100	102	104
COc1ccc(C(=O)c2ccccc2)c(OCC(=O)NC2CC2)c1	102	102	112	99	17	.	.	.	.	.	.	.
Cc1nn(CC(=O)N2CCc3ccccc3C2)c(C)c1[N+](=O)[O-]	99	100	106	98	26	.	.	.	.	.	.	.
